Common to all, as to format: functional, organism-based
The subject of one experiment is Staphylococcus aureus. Put plainly: Antibacterial activity against Staphylococcus aureus at 20 to 120 ug/disk. In short, it runs like this: (§1)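 Agar diffusion test with compound loaded at 20 to 120 µg/disk. Read-out is a zone of growth inhibition of the test organism on agar. The same format covers bacteria (S. aureus, B. subtilis, E. coli, P. aeruginosa), the fungus Mucor miehei and the yeast Candida albicans.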

Another experiment deals with Pseudomonas aeruginosa. The experiment in a line: Antibacterial activity against Pseudomonas aeruginosa at 20 to 120 ug/disk. An outline of the steps: as §1
For a further experiment, the system named is Escherichia coli. The experiment in a line: Antibacterial activity against Escherichia coli at 20 to 120 ug/disk. In short, it runs like this:
as §1

The test system of a further experiment is Bacillus subtilis. Put plainly: Antibacterial activity against Bacillus subtilis at 20 to 120 ug/disk. In short, it runs like this: as §1
Another experiment deals with Candida albicans. Put plainly: Antifungal activity against Candida albicans at 20 to 120 ug/disk. An outline of the steps:
as §1

For the next experiment, the system named is Rhizomucor miehei. Put plainly: Antifungal activity against Mucor miehei at 20 to 120 ug/disk. An outline of the steps: as §1
Another experiment concerns Trichomonas vaginalis. The experiment in a line: Antiprotozoal activity against Trichomonas vaginalis.

We go through eight compounds from ChEMBL document CHEMBL1142407, “Angucyclinones from an Indonesian Streptomyces sp” (J Nat Prod, 2008).

Activity calls are given as the source filed them. The calls are words filed in the database; no cut-off is given here.

On to `C[C@@H]1CC(=O)C2=C(C[C@@H](O)[C@]3(O)[C@H]2C(=O)c2cccc(O)c2[C@@H]3O)[C@H]1O`, for which the result in the experiment on Staphylococcus aureus, with Pseudomonas aeruginosa, in the experiment on Escherichia coli, in the experiment on Bacillus subtilis, in the experiment with Candida albicans and in the experiment on Rhizomucor miehei was inactive. The outcome in the experiment on Trichomonas vaginalis was inactive.
On to `C[C@@H]1CC(=O)C2=C(C1)C[C@@H](O)[C@]1(O)[C@H]2C(=O)c2cccc(O)c2[C@@H]1O`, for which the result in the experiment with Staphylococcus aureus, in the experiment on Pseudomonas aeruginosa, with Escherichia coli, in the experiment with Bacillus subtilis, in the experiment with Candida albicans and with Rhizomucor miehei was inactive. The result in the experiment on Trichomonas vaginalis was inactive.
For the compound `C[C@@H]1CC(=O)C2=C(C3OC3[C@]3(O)[C@H]2C(=O)c2cccc(O)c2[C@@H]3O)[C@H]1O` (stereo not given in full), the outcome in the experiment with Staphylococcus aureus, in the experiment with Pseudomonas aeruginosa, in the experiment with Escherichia coli, with Bacillus subtilis, with Candida albicans and with Rhizomucor miehei was inactive. Further, the outcome in the experiment on Trichomonas vaginalis was inactive.
Take `C[C@@H]1CC(=O)C2=C(CC[C@]3(O)[C@H]2C(=O)c2cccc(O)c2[C@@H]3O)C1`: the outcome with Staphylococcus aureus, with Pseudomonas aeruginosa, in the experiment with Escherichia coli, with Bacillus subtilis, in the experiment on Candida albicans and with Rhizomucor miehei was inactive. For the same compound, the result with Trichomonas vaginalis was inactive.
For `C[C@@H]1CC(=O)C2=C(C1)C1OC1[C@]1(O)[C@H]2C(=O)c2cccc(O)c2[C@@H]1O` (stereo not given in full), the result in the experiment on Staphylococcus aureus, with Pseudomonas aeruginosa, with Escherichia coli, with Bacillus subtilis, in the experiment on Candida albicans and with Rhizomucor miehei was inactive. In addition, the outcome with Trichomonas vaginalis was inactive.
Take `C[C@@H]1CC(=O)c2c(ccc3c2C(=O)c2cccc(O)c2C3=O)C1`: the result in the experiment on Pseudomonas aeruginosa and with Bacillus subtilis was Active.
As for `C[C@H]1CC(=O)c2c(ccc3c2C(=O)c2cccc(O)c2C3=O)[C@@H]1O`, the outcome with Pseudomonas aeruginosa and with Bacillus subtilis was Active.
On to `CC1CC(=O)C2(O)C(O)(CCC34OC32C(=O)c2cccc(O)c2C4O)C1` (stereo not given), for which the outcome in the experiment with Staphylococcus aureus, in the experiment with Pseudomonas aeruginosa, in the experiment on Escherichia coli, in the experiment on Bacillus subtilis, with Candida albicans and with Rhizomucor miehei was inactive.
